# Source: ChEMBL document CHEMBL3739420, “Benzoxazolone Carboxamides as Potent Acid Ceramidase Inhibitors: Synthesis and Structure-Activity Relationship (SAR) Studies” (J Med Chem, 2015)
# Active and inactive are the calls of the source. The calls are words filed in the database; no cut-off is given here.
# Key:
# [1] = Chemical stability in AC assay buffer at 10 uM at pH 4.5 under shaking by UPLC method; type: physicochemical; conditions: pH 4.5, 10 µM
# [2] = biological target: T1, Acid ceramidase (Homo sapiens, UniProt Q13510); experiment: Inhibition of recombinant human acid ceramidase expressed in HEK293 cells using N-[(1S,2R)-2-hydroxy-1-(hydroxymethyl)-4-(2-oxochromen-7-yl)-oxybutyl]dodecanamide substrate preincubated for 10 mins; type: cell-based
# T1 sequence (Q13510 whole entry): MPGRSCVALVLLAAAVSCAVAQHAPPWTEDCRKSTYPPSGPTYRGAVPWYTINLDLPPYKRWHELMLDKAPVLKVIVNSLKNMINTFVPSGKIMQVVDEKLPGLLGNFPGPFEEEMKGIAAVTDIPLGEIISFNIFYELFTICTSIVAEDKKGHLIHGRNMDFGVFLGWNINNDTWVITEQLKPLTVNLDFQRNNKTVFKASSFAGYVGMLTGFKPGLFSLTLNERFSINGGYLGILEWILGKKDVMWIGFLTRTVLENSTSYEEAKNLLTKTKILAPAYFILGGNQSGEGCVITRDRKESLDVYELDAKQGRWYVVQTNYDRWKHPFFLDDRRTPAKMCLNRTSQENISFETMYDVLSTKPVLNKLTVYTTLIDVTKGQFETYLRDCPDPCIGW
# Procedure, shortened: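 AC-enriched lysosomal lysate from HEK293 cells stably expressing human AC, preincubated 10 min with compound. Coumarin-linked dodecanamide substrate then added at 5 μM final and incubated 3 h at 37 °C. Reaction stopped with MeOH, then NaIO4 at pH 10.6 for 2 h at 37 °C in the dark; umbelliferone fluorescence read at 355/460 nm. IC50 from nonlinear regression; mean of ≥2 determinations.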
# [3] = Stability in 1 % DMSO containing phosphate-buffered solution assessed as half life at 10 uM at pH 7.4 under shaking by UPLC method; type: physicochemical; conditions: for half-life at 10 µM: phosphate-buffered solution, pH 7.4; for t1/2: buffer, pH 7.4, 10 µM
# Procedure, shortened: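 Compound incubated at 10 μM in PBS pH 7.4; half-life derived by fitting the decay profile.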
# [4] = biological target: T2, Acid ceramidase (Homo sapiens) (UniProt Q13510); experiment: Inhibition of recombinant human acid ceramidase expressed in HEK293 cells at 5 uM using N-[(1S,2R)-2-hydroxy-1-(hydroxymethyl)-4-(2-oxochromen-7-yl)-oxybutyl]dodecanamide substrate preincubated for 10 mins; type: cell-based
# T2 sequence (whole entry): T1 sequence (Q13510 whole entry)
# [5] = tested on: Mus musculus; experiment: Inhibition of acid ceramidase in C57BL/6 mouse lung assessed as decrease in sphingosine level at 10 mg/kg, ip after 3 hrs by LC-MS method; type: functional, organism-based
# [6] = tested on: Mus musculus; experiment: Inhibition of acid ceramidase in C57BL/6 mouse lung assessed as increase in dihydroceramide level at 10 mg/kg, ip upto 6 hrs by LC-MS method; type: functional, organism-based
# [7] = tested on: Mus musculus; experiment: Inhibition of acid ceramidase in C57BL/6 mouse cerebral cortex at 10 mg/kg, ip after 24 hrs by bicinchoninic acid based protein assay; type: functional, organism-based
# Procedure, shortened: (§1)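 Male C57BL/6 mice dosed ip at 10 mg/kg in 15% PEG/15% Tween-80/70% saline; lung and cerebral cortex collected 30 min–24 h after dosing. Lysosomal extracts were prepared by sonication and differential centrifugation, then incubated at pH 4.5 with 50 μM C12-ceramide for 1 h at 37 °C. Lauric acid product measured by UPLC–MS with an internal standard; activity expressed as % of vehicle; n = 6.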
# [8] = tested on: Mus musculus; experiment: Inhibition of acid ceramidase in C57BL/6 mouse lung assessed as increase in ceramide level at 10 mg/kg, ip upto 6 hrs by LC-MS method; type: functional, organism-based
# [9] = tested on: Mus musculus; experiment: Inhibition of acid ceramidase in C57BL/6 mouse cerebral cortex assessed as changes in sphingolipid level at 10 mg/kg, ip by LC-MS method; type: functional, organism-based
# [10] = tested on: Mus musculus; experiment: Inhibition of acid ceramidase in C57BL/6 mouse lung assessed as decrease in sphingosine-1-phosphate level at 10 mg/kg, ip after 3 hrs by LC-MS method; type: functional, organism-based
# [11] = tested on: Mus musculus; experiment: Inhibition of acid ceramidase in C57BL/6 mouse lung at 10 mg/kg, ip after 24 hrs by bicinchoninic acid based protein assay; type: functional, organism-based; procedure, shortened: as §1
SMILES,IC50 ([2]; read-out: IC50) [nM],half-life at 10 µM [3] [h],further results
O=C(NCCCCc1ccccc1)n1c(=O)oc2ccc([N+](=O)[O-])cc21,,,Stability [1]: Stable
O=C(NCCSCc1ccccc1)n1c(=O)oc2ccccc21,65,,
O=C(c1ccc(Cl)cc1)c1ccc2c(c1)oc(=O)n2C(=O)NCCCCc1ccccc1,,4.57,Stability [1]: Stable
COc1ccc(-c2ccc3oc(=O)n(C(=O)NCCCCc4ccccc4)c3c2)cc1,67,2.93,
O=C(NCCCCc1ccc2ccccc2c1)n1c(=O)oc2ccccc21,71,,
O=C(NCCCCc1ccccc1)n1c(=O)oc2ccc(-c3ccc(F)cc3)cc21,,> 5,
CN(CCNC(=O)n1c(=O)oc2ccccc21)Cc1ccccc1,,,inhibition [4]: inactive
O=C(NCCCCc1ccccc1)n1c(=O)oc2cccc(Br)c21,,,IC50 ([2]; hek293): ND(Unstable)
O=C(c1ccccc1)c1ccc2oc(=O)n(C(=O)NCCCCc3ccccc3)c2c1,24,,
O=C(NCCCCc1ccccc1)n1c(=O)oc2ccccc21,,,t1/2 [3]: 0.75 h
O=C(NCCCCCCc1ccccc1)n1c(=O)oc2ccccc21,51,,
O=C(NCCOCc1ccccc1)n1c(=O)oc2ccccc21,649,,
O=C(NCCCCc1cccs1)n1c(=O)oc2ccccc21,37,,
O=C(NCCCCc1ccccc1)n1c(=O)oc2cccc(-c3ccccc3)c21,,0.117,
COc1ccc(-c2ccc3c(c2)oc(=O)n3C(=O)NCCCCc2ccccc2)cc1,,2.2,
O=C(NCCCCc1ccccc1)n1c(=O)oc2c(-c3ccccc3)cccc21,,> 5,

SMILES,IC50 ([2]; read-out: IC50) [nM],half-life at 10 µM [3] [h],further results
O=C(NCCCCc1ccccc1)n1c(=O)oc2cc(-c3ccc(F)cc3)ccc21,,> 5,
O=C(NCCCCc1ccc([N+](=O)[O-])cc1)n1c(=O)oc2ccccc21,312,,
O=C(c1ccccc1)c1ccc2c(c1)oc(=O)n2C(=O)NCCCCc1ccccc1,,1.63,Stability [1]: Stable
O=C(NCCCCc1ccccc1)n1c(=O)oc2cc(-c3ccccc3)ccc21,,> 5,
O=C(NCCCCc1ccccc1)n1c(=O)oc2ccc(F)cc21,12,,
O=C(NCCCCc1ccccc1)n1c(=O)oc2ccc(Cl)cc21,15,,
O=C(NCCCCc1ccccc1)n1c(=O)oc2cc(F)ccc21,31,,
O=C(NCCCCc1ccccc1)n1c(=O)oc2cc([N+](=O)[O-])ccc21,,,Stability [1]: Stable
O=C(NCCCCc1ccccc1)n1c(=O)oc2ccc(-c3ccccc3)cc21,42,4.93,Stability [1]: Stable
O=C(NCCc1ccccc1)n1c(=O)oc2ccccc21,121,,
Cc1cccc2oc(=O)n(C(=O)NCCCCc3ccccc3)c12,,,IC50 ([2]; hek293): ND(Unstable)
O=C(NCCCCc1ccccc1)n1c(=O)oc2ccc(C(F)(F)F)cc21,18,,
O=C(NCCCCc1ccccc1)n1c(=O)oc2cc(Cl)ccc21,,0.967,inhibition [5]: Active; inhibition [6]: Active; inhibition [7]: Active; inhibition [8]: Active; inhibition [9]: inactive; inhibition [10]: Active; inhibition [11]: Active; Stability [1]: Stable
O=C(NCCCCc1ccccc1)n1c(=O)oc2cc(Cl)c(Cl)cc21,,0.917,
Cc1ccc(CCCCNC(=O)n2c(=O)oc3ccccc32)cc1,25,,
O=C(NCCCCc1ccccc1)n1c(=O)oc2cc(Br)ccc21,,,"t1/2 [3]: 0.4 h; IC50 ([2]; hek293, read-out: IC50): 31 nM"
